For data set [1], the target named is T1, Lysine-specific histone demethylase 1A (Homo sapiens, UniProt O60341). As to the kind of experiment: Inhibition of recombinant LSD1 (unknown origin) using H3K4me2 as substrate by fluorescence assay.
Data set [2] has as its target T1, Lysine-specific histone demethylase 1A. As to conditions: 1.6 uM.
Data set [3] shares this target. In words: Inhibition of LSD1 in human A549 cells assessed as accumulation of H3K4me1 after 96 hrs by Western blot analysis. In kind it is cell-based. In a few lines:
(§1)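 A549 cells were treated with 0, 1 and 6 µM for 96 h, then lysed in RIPA buffer (50 mM Tris-HCl pH 7.5) with protease inhibitors. Lysates went through SDS-PAGE, PVDF transfer and probing for the histone mark, with ECL detection. Bands were quantified against total H3. Run at least three times; mean ± SD.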

The target is the same in data set [4]. As to the kind of experiment: Inhibition of LSD1 in human A549 cells assessed as accumulation of H3K4me2 after 96 hrs by Western blot analysis. It counts as cell-based. In a few lines: as §1
Data set [5] has the same target. As to the kind of experiment: Inhibition of LSD1 in human A549 cells assessed as accumulation of H3K9me2 after 96 hrs by Western blot analysis. It counts as cell-based. In a few lines:
as §1

For data set [6] the target is unchanged. As to the kind of experiment: Inhibition of LSD1 in human A549 cells assessed as accumulation of H3K4me1 up to 6 uM after 96 hrs by Western blot analysis. In kind it is cell-based. In a few lines:
(§2)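 A549 cells exposed to 0, 1 or 6 µM for 96 h, lysed in RIPA buffer (pH 7.5) with protease inhibitors. Lysates (40 µg/lane) resolved by 10% or 12% SDS-PAGE and immunoblotted for H3K4me1/2 and H3K9me1/2. ECL read-out, quantified against total histone H3 loading control. At least three experiments, mean ± SD.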

For data set [7] the target is unchanged. As to the kind of experiment: Inhibition of LSD1 in human A549 cells assessed as accumulation of H3K4me2 up to 6 uM after 96 hrs by Western blot analysis. In kind it is cell-based. In a few lines: as §2
The target is the same in data set [8]. In words: Inhibition of LSD1 in human A549 cells assessed as accumulation of H3K9me1 up to 6 uM after 96 hrs by Western blot analysis. It counts as cell-based. In a few lines: as §2
Data set [9] has the same target. In words: Inhibition of LSD1 in human A549 cells assessed as accumulation of H3K9me2 up to 6 uM after 96 hrs by Western blot analysis. It counts as cell-based. In a few lines: as §2
The subject of data set [10] is A549. As to the kind of experiment: Up regulation of E-cadherin levels in human A549 cells up to 6 uM after 96 hrs by Western blot analysis. In kind it is functional, cell-based. The essentials:
(§3)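 A549 cells treated with 0, 1 or 6 µM for 96 h, harvested with trypsin and lysed in RIPA buffer (pH 7.5) with protease inhibitors. 40 lg protein/lane on SDS-PAGE, transferred to PVDF, probed overnight with specific primary antibodies. ECL detection, quantified against GAPDH loading control. At least three experiments, mean ± SD.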

Data set [11] has as its system A549. In words: Up regulation of claudin-1 levels in human A549 cells up to 6 uM after 96 hrs by Western blot analysis. In kind it is functional, cell-based. In a few lines:
as §3

The subject of data set [12] is A549. As to the kind of experiment: Down regulation of N-cadherin levels in human A549 cells up to 6 uM after 96 hrs by Western blot analysis. In kind it is functional, cell-based. In a few lines: as §3
Data set [13] concerns A549. In words: Down regulation of slug levels in human A549 cells up to 6 uM after 96 hrs by Western blot analysis. In kind it is functional, cell-based. The essentials: as §3
For data set [14], the system named is A549. As to the kind of experiment: Down regulation of snail levels in human A549 cells up to 6 uM after 96 hrs by Western blot analysis. In kind it is functional, cell-based. In a few lines: as §3
The test system of data set [15] is A549. As to the kind of experiment: Effect on LSD1 expression in human A549 cells up to 6 uM after 96 hrs by Western blot analysis. In kind it is functional, cell-based. In a few lines:
as §3

Data set [16] relates to A549. In words: Antimigratory activity against human A549 cells at 6 uM after 48 hrs by wound healing assay. In kind it is functional, cell-based. The essentials:
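Scratch wound assay in A549 monolayers: cells seeded at 1 × 10⁴ per well, incubated 24 h, then scratched with a pipette tip. Cultured 48 h in fresh medium with 1% FBS and varying compound concentrations, then photographed under an inverted microscope. At least three independent experiments, mean ± SD.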

For data set [17], the target named is T1, Lysine-specific histone demethylase 1A. In words: Binding affinity to LSD1 in human A549 cells assessed as thermal stability by measuring temperature at 10 uM after 1 hr by thermal shift assay. In kind it is cell-based. In a few lines:
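CETSA: A549 cells (5 × 10⁵ per sample) were exposed 1 h to 10 µM compound or DMSO, washed in PBS, and resuspended in PBS with protease inhibitor. Samples were heated 3 min at the indicated temperatures (e.g. 46, 49, 52 °C), then freeze-thawed three times in liquid nitrogen. Soluble LSD1 was measured by western blot with a GAPDH control; three independent experiments.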

Data set [18] has the same target. As to the kind of experiment: Inhibition of LSD1 in human A549 cells assessed as accumulation of H3K9me1 after 96 hrs by Western blot analysis. It counts as cell-based. The essentials:
as §1

For data set [19], the target named is T2, MAO-A (Homo sapiens, UniProt P21397).
T2 sequence (P21397 whole entry): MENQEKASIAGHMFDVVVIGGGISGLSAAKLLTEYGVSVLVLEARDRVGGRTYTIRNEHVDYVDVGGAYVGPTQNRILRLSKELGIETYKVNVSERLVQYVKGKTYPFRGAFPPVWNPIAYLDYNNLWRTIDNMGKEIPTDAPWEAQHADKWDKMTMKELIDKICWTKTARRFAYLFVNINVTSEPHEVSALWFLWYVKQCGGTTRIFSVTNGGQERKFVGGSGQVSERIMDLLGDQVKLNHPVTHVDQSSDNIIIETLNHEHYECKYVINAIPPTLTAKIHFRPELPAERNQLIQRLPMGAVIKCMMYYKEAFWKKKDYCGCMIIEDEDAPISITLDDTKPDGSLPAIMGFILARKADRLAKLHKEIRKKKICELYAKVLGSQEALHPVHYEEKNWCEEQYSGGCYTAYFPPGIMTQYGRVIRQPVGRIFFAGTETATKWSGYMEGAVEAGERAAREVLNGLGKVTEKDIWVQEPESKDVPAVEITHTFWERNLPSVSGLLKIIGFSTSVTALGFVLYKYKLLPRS
As to the kind of experiment: Inhibition of MAO-A (unknown origin) at 10 uM relative to control.

Data set [20] addresses T2, MAO-A. In words: Inhibition of MAO-A (unknown origin) at 1 uM relative to control.
Data set [21] deals with T3, MAO-B (Homo sapiens, UniProt P27338).
T3 sequence (P27338 whole entry): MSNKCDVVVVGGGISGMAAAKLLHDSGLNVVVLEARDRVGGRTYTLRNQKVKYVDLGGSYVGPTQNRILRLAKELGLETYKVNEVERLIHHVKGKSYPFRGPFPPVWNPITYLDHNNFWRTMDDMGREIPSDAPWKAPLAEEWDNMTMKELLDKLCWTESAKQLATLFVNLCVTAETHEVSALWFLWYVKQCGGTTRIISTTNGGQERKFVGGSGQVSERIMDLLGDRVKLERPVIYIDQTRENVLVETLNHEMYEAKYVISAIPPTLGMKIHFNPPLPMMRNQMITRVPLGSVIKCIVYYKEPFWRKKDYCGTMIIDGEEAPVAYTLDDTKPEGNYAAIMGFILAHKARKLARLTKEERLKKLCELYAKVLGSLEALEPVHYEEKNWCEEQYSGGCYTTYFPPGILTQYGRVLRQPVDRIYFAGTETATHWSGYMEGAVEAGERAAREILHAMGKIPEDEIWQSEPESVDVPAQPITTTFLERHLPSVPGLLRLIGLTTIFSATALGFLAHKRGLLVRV
As to the kind of experiment: Inhibition of MAO-B (unknown origin) at 10 uM relative to control.

In data set [22] the target is T3, MAO-B. In words: Inhibition of MAO-B (unknown origin) at 1 uM relative to control.
Data set [23] deals with T1, Lysine-specific histone demethylase 1A. As to the kind of experiment: Reversible inhibition of recombinant LSD1 (unknown origin) assessed as recovery of enzyme activity at 40 uM measured 1 hr after 80-fold dilution. The essentials: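 Dilution assay: 2.5 µg recombinant LSD1 was preincubated 1 h at 25 °C with 40 µM compound, 1.6 µM GSK2879552 or DMSO. Aliquots were then diluted 80-fold into HRP-coupled assay solution with substrate and compared with undiluted mixtures to assess recovery of LSD1 activity.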

The target is the same in data set [24]. In words: Competitive inhibition of recombinant LSD1 (unknown origin) up to 1.25 uM using H3K4me2 as substrate in presence of FAD by Lineweaver-Burk plot analysis.
The test system of data set [25] is A549. In words: Antimigratory activity against human A549 cells after 48 hrs by wound healing assay. It counts as functional, cell-based. The essentials:
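Scratch assay: cells seeded at 1 × 10⁴ per well and grown 24 h, then the monolayer was scratched with a pipette tip. Cells were then cultured 48 h in fresh medium with 1% FBS and graded compound concentrations. Wound closure was photographed under an inverted microscope. Run at least three times; mean ± SD.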

Data set [26] concerns the target T1, Lysine-specific histone demethylase 1A. As to the kind of experiment: Inhibition of H3K4me2 binding to LSD1 in human A549 cells up to 6 uM after 96 hrs by immunoprecipitation assay. It counts as cell-based. In a few lines: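 Co-IP: A549 cells were treated with 0 or 6 µM for 96 h, trypsinised, and lysed in IP lysis/wash buffer with protease inhibitors. LSD1 antibody was used as bait, and H3K4me2 bound to LSD1 was detected. Total cell lysate was blotted alongside with a GAPDH loading control.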

Another data set concerns GES1. In words: Cytotoxicity against human GES-1 cells assessed as decrease in cell viability after 96 hrs by MTT assay. In kind it is cell-based. As to conditions: GES1, 96 h. The essentials: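 GES-1 cells were grown in RPMI-1640 with 10% FBS at 37 °C and 5% CO₂. They were seeded at 3 × 10³ per well, left overnight, then given graded concentrations for 4 days (0.1% DMSO vehicle). MTT was added for 4 h at 37 °C, formazan dissolved in DMSO, and A570 read. Viability = (At/As) × 100% against solvent control.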

The source made the active and inactive calls. The calls are words filed in the database; no cut-off is given here. Bounds are passed on as bounds.

In the case of `CNCCN(C)c1cc(C)nc2nc(SCc3ccccc3)nn12`, the IC50 in [1] was above 50 µM.
On the same count and under the same terms, the figure for `Cc1cc(NN)n2nc(SCc3cccc4ccccc34)nc2n1` is above 50 µM; for `Cc1cc(N2CCCC(NC(=O)OC(C)(C)C)C2)n2nc(SCc3ccccc3)nc2n1` (stereo not drawn) it is above 50 µM; for `NNc1cc(-c2ccccc2)nc2nc(SCc3ccccc3)nn12` it is above 50 µM.
Consider `O=C(O)c1ccc(CN2CCC(CN[C@@H]3C[C@H]3c3ccccc3)CC2)cc1`, for which the inhibition result in data set [2] was “Active”.
For `Cc1cc(N)n2nc(SCc3ccccc3)nc2n1`, the IC50 in data set [1] is above 50 µM.
On the same count and under the same terms, the figure for `Cc1cc(N(C)CCN(C)C)n2nc(SCc3ccccc3)nc2n1` is above 50 µM.
For the molecule `c1ccc([C@@H]2C[C@H]2NC2CCNCC2)cc1` (racemic), the inhibition entry in data set [3], in data set [4] and in [5] was “Dose-dependent effect” each time. Besides, the inhibition result (in data set [6]; in data set [7]; in data set [9]; with A549 [16]) was “Active” throughout. The inhibition result in data set [8] was “inactive”. The outcome with A549 [10], in the data set on A549 [11], in the data set with A549 [12], with A549 [13] and in the data set on A549 [14] was Active. Also, the result with A549 [15] was inactive.
As to `Cc1cc(NCCN)n2nc(SCc3ccccc3)nc2n1`, the IC50 in [1] was above 50 µM.
Take `Cc1cc(NN)n2ncnc2n1`: in [1], the IC50 is above 50 µM. Further, in data set [17], the outcome was inactive. The inhibition entry in [3], in data set [4], in data set [18], in [5] and in [8] was “inactive” in each case.
As for `C/C(=N\NC(=O)c1cccc(S(=O)(=O)N2CCOCC2)c1)c1cc(Cl)ccc1O`, in data set [1], the IC50 was determined as 0.0243 µM.
Same read-out and setting: the figure for `Cc1cc(NCCOCCOCCN)n2nc(SCc3ccccc3)nc2n1` is above 50 µM.
On the same count and under the same terms, the figure for `Cc1cc(N2CCCC(N)C2)n2nc(SCc3ccccc3)nc2n1` (stereo not drawn) is above 50 µM.
Take `Cc1cc(NN)n2nc(SCc3ccccc3)nc2n1`: the IC50 in data set [1] is 0.882 µM; in the data set with GES1, above 50 µM. Moreover, the inhibition at 10 µM at MAO-A [19] turned out to be 36%; against MAO-B [21] it was 43%. Also, the inhibition at 1 µM at MAO-A [20] came out at 21%; against MAO-B [22] it was 15%. Moreover, the inhibition result in [23], in [24] and in data set [26] was “Active” each time. Further, the T in data set [17] came out at 52 °C. The inhibition entry in data set [3], in data set [4], in data set [18] and in [5] was “Dose-dependent effect” each time. Moreover, the Activity entry in the data set on A549 [25] is “Dose-dependent effect”. For the same molecule, the result with A549 [10], in the data set with A549 [11], with A549 [12], with A549 [13] and with A549 [14] was Active. Besides, the outcome in the data set with A549 [15] was inactive.

For the origin of these results see ChEMBL document CHEMBL4400535, “Experience-based discovery (EBD) of aryl hydrazines as new scaffolds for the development of LSD1/KDM1A inhibitors” (Eur J Med Chem, 2019).
